Calls of active or inactive are those of the source. The rule behind the calls is not given here.
Assays:
Format in all cases: subcellular
Conditions in all cases: Lysate
[1] = molecular target: T1, Ubiquitin carboxyl-terminal hydrolase 8 (Homo sapiens) (UniProt P40818); experiment: Inhibition of USP8 in HEK293T cell lysates at 25 uM using HA-tagged vinyl-sulfone as substrate measured after 2 to 30 mins by Western blot analysis
T1 sequence (whole entry): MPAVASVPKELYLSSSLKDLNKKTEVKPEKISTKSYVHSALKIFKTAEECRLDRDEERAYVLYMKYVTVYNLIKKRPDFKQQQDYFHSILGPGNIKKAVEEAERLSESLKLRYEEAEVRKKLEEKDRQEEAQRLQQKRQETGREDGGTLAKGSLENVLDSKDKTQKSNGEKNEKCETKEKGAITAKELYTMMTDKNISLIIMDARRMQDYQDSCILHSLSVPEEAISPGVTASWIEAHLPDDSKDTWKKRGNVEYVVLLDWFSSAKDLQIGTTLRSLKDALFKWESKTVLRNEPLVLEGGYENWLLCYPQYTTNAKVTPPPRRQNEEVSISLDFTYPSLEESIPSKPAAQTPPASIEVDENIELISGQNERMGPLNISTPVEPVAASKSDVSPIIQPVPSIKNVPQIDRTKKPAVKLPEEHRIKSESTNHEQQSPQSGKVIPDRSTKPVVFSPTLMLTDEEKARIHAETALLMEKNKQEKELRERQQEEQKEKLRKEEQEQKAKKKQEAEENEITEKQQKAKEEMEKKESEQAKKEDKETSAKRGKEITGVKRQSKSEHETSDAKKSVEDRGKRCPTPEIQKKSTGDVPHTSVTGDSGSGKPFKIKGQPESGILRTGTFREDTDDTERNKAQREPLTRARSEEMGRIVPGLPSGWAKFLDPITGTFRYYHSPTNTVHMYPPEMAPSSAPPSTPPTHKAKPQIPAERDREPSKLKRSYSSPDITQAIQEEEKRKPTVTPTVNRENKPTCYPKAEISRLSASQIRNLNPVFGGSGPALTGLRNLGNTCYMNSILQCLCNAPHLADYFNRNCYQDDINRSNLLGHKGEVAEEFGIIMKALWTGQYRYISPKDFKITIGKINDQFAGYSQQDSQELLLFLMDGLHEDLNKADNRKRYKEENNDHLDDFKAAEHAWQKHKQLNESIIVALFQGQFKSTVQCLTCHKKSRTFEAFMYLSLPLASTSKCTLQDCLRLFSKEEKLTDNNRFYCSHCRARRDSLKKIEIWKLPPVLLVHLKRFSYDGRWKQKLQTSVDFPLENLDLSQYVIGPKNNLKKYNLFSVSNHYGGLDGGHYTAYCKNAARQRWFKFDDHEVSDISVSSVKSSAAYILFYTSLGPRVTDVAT
Procedure, shortened: (§1)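 HEK 293T lysate (1.5 mg/ml) given compound (25 μM) or DMSO at the same time as HA-Ub-VS (1.5 μM). Aliquots withdrawn over time were run on SDS-PAGE and immunoblotted for HA.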

[2] = molecular target: T2, Ubiquitin carboxyl-terminal hydrolase 19 (Homo sapiens) (UniProt O94966); experiment: Inhibition of USP19 in HEK293T cell lysates at 25 uM using HA-tagged vinyl-sulfone as substrate measured after 2 to 30 mins by Western blot analysis; procedure, shortened: as §1
T2 sequence (whole entry): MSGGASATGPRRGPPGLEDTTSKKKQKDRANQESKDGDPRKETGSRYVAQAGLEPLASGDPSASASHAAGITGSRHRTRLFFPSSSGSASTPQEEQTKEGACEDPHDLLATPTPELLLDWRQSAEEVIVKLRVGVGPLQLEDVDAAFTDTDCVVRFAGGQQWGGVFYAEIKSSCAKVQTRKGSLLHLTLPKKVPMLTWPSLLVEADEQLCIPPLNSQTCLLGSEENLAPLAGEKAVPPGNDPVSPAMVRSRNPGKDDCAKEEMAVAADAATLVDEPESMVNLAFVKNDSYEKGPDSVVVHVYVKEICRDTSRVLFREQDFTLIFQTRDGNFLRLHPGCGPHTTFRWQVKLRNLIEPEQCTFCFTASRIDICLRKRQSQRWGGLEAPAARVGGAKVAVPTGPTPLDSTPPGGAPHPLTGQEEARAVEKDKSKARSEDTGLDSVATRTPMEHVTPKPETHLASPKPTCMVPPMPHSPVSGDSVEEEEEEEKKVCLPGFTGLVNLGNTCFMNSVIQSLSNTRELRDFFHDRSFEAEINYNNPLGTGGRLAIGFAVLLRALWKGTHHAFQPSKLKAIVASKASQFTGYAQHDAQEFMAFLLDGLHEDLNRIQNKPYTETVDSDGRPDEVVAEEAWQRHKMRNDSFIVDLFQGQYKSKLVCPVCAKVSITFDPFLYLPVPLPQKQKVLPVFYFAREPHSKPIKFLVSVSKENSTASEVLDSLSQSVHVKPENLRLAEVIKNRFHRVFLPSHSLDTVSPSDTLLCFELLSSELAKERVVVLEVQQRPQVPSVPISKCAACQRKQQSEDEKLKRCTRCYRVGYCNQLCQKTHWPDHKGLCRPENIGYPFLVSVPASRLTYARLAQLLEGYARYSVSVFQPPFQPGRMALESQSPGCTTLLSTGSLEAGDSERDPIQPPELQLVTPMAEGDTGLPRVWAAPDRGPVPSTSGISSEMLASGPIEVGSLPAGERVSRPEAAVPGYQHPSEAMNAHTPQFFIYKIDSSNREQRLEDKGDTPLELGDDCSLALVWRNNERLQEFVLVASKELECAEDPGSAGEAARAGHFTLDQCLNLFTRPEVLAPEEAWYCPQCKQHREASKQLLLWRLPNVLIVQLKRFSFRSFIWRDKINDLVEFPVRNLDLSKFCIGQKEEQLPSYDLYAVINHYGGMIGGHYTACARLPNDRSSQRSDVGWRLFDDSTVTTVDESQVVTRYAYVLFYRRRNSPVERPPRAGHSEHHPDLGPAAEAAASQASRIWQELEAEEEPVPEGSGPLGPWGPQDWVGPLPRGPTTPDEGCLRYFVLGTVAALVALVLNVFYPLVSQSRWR

[3] = molecular target: Ubiquitin carboxyl-terminal hydrolase 7 (Homo sapiens) (UniProt Q93009); experiment: Inhibition of USP7 in HEK293T cell lysates assessed as ratio of HA-Ub-VS modified USP7 to total USP7 at 100 uM using HA-Ub vinyl-sulfone as substrate preincubated for 19 to 60 mins followed by substrate addition and measured after 19 to 25 mins by Western blot analysis (reference value: 0.5)
Sequence of Ubiquitin carboxyl-terminal hydrolase 7 (Homo sapiens) (Q93009 whole entry, looked up): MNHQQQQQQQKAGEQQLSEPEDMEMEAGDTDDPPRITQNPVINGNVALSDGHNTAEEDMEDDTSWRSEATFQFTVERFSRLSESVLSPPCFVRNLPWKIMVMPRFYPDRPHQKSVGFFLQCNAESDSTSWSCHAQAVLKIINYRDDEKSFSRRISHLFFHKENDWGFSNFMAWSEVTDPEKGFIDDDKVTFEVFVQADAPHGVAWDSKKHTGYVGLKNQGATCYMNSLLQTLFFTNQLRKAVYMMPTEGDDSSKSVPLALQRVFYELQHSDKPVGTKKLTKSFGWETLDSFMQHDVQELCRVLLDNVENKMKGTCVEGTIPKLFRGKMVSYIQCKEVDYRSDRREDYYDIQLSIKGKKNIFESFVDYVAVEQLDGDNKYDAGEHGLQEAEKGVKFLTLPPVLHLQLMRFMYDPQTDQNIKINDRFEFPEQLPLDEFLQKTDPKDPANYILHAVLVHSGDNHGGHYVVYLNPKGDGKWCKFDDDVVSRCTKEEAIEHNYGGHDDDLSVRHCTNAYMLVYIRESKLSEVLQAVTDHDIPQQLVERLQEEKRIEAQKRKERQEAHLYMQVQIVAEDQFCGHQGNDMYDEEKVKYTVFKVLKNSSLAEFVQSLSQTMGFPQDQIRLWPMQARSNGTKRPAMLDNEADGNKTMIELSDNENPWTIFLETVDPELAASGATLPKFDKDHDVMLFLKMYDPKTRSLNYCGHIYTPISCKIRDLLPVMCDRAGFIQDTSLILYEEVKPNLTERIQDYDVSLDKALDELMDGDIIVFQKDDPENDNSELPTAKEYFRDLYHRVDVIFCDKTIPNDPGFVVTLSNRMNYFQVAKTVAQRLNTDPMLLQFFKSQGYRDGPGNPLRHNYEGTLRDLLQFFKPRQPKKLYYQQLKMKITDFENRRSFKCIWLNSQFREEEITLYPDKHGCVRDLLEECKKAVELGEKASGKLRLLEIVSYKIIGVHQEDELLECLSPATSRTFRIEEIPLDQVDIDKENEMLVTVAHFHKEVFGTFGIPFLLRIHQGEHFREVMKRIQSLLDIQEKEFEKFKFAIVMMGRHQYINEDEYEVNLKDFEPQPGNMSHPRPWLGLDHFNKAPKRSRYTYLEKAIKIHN
Procedure, shortened: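 HEK 293T lysate incubated with compound, then treated with HA-Ub-VS. Samples were run on SDS-PAGE and blotted with anti-USP7, and the probe-modified USP7 band was distinguished from unmodified USP7.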

[4] = molecular target: Ubiquitin carboxyl-terminal hydrolase isozyme L1 (Homo sapiens) (UniProt P09936); experiment: Inhibition of UCHL1 in HEK293T cell lysates assessed as enzyme recovery at 250 uM using HA-tagged vinyl-sulfone as substrate […] followed by 10-fold dilution and subsequent substrate addition measured within 15 mins by Western blot analysis
Sequence of Ubiquitin carboxyl-terminal hydrolase isozyme L1 (Homo sapiens) (P09936 whole entry, looked up): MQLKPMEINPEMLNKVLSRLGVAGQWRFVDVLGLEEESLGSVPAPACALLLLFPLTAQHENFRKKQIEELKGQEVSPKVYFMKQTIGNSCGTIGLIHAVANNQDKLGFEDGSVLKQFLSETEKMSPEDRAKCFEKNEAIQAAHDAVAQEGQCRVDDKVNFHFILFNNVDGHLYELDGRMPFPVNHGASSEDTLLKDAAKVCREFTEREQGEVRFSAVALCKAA

[5] = molecular target: T1, Ubiquitin carboxyl-terminal hydrolase 8 (Homo sapiens); experiment: Inhibition of USP8 in HEK293T cell lysates at 25 uM using HA-tagged vinyl-sulfone as substrate preincubated for 19 to 60 mins followed by substrate addition and measured after 19 to 25 mins by Western blot analysis

Compound: NCc1ccc(OC(=O)Oc2ccc3ccccc3c2)cc1
- inhibition [1]: inactive
- inhibition [2]: inactive
- Ratio [3]: 0.3
- inhibition [4]: Active
- inhibition [5]: Active
